Sampled rows, rich in hits. Any-hit rate of the full collection: about 2.3%.
TRPC4 act = activators of mouse TRPC4 channel. AID 2237. B-score at 10 µM. HEK293 TRPC4beta/mu-opioid, Fluo4 calcium fluorescence; active compounds read high. 310,000 tested, 0.49% active. Q9QUQ5;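 active = B-score above 5 SD of library B-scores, and initial fluorescence ratio not above library mean plus 5 SD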;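 note: positive B-score marks a calcium rise read as TRPC4 activation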
Target sequence (Q9QUQ5 whole entry, looked up): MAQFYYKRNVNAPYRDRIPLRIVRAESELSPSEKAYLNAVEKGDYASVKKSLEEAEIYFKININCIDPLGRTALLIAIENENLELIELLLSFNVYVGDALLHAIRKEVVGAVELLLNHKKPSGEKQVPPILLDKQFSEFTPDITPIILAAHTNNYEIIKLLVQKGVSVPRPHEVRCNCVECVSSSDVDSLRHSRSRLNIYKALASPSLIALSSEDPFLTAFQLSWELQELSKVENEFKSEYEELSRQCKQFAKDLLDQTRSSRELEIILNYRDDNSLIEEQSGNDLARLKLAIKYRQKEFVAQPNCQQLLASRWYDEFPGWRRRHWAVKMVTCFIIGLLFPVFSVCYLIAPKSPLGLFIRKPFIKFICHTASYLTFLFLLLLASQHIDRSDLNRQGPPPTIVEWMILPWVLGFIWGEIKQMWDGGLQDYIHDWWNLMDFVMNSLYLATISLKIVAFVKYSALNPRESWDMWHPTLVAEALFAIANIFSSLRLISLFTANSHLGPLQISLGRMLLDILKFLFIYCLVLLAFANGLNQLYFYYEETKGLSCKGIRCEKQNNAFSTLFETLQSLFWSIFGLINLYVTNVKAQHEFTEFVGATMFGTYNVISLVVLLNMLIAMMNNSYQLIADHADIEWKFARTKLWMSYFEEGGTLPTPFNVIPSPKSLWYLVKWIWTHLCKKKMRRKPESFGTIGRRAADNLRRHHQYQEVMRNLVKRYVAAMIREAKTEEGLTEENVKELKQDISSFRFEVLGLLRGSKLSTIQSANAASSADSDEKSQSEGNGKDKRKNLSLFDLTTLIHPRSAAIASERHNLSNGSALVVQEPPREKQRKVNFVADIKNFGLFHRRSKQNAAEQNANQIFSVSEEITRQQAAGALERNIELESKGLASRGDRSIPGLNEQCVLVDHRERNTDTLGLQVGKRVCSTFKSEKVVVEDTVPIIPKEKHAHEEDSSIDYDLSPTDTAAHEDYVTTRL
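System: HEK293 cells stably co-expressing mouse TRPC4beta and mu-opioid receptor; Schedule: Fluo4 dye loading 45 min at room temperature, 110 s recording; Detection: Fluo4 fluorescence, kinetic; Evaluation: B-scored integrated calcium fluorescence ratio; Controls: buffer (low) and maximal DAMGO (high).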
TRPC4 potent = allosterically enhances the mouse TRPC4 cation channel | AID 2227 | 310,000 tested, 0.42% active | HEK293 TRPC4beta/mu-opioid, DAMGO EC20, Fluo-4 Ca2+ flux; active compounds read high | B-score at 10 µM | Q9QUQ5;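 active = B-score of calcium response area above 5 SD of library B-scores, with initial fluorescence ratio within 5 SD of library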;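 note: B-score of integrated fluorescence ratio over time as area under calcium response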
TRPC6 inhibitor = mouse TRPC6 channel inhibition | Q61143 | HEK293-TRPC6, membrane potential dye, ACh-evoked depolarization; active compounds read low | B-score at 10 µM | 310,000 tested, 1.1% active | AID 2553;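 active = B-score under library mean minus 3 SD, initial fluorescence not abnormally high, positive integrated signal ratio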;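 note: B-score derived from integrated fluorescence ratio over the kinetic read; more negative B-score means stronger inhibition of depolarization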
TRPC6 activator = activates the mouse TRPC6 cation channel. HEK293-TRPC6 membrane potential dye fluorescence; active compounds read high. Q61143. 310,000 tested, 0.13% active. B-score at 10 µM;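 active = B-score of the integrated fluorescence ratio above library mean plus 3 SD, and starting fluorescence ratio within library mean plus 5 SD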;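 note: higher score means more depolarization so channel activation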
TRPC4 block = blocks the mouse TRPC4 cation channel | AID 2247 | HEK293 TRPC4beta/mu-opioid, DAMGO-evoked Fluo4 calcium flux; active compounds read low | 300,000 tested, 0.39% active | B-score at 10 µM | Q9QUQ5;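 active = B-score over 3 SD under the library average, no early fluorescence shift, positive overall ratio signal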
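Material: HEK293 cells with stable TRPC4beta plus mu-opioid receptor expression; probe or stimulus: DAMGO in two steps, submaximal then maximal; technique: Fluo4 calcium fluorescence by kinetic imaging, 5 s 1 Hz baseline; measure: integrated fluorescence ratio relative to baseline, converted to per-well B score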
TRPC4 spec 2 = mouse TRPC4 off-target activity of TRPC6 inhibitors, second screen | AID 2776 | inhibition, % at 10 µM | HEK293 TRPC4/MOR, membrane potential dye fluorescence; channel activated by saturating DAMGO dose | shares compounds with TRPC6 inhibitor | 920 tested, 42% active;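 active = compounds whose fluorescence signal differed from control wells by over 3 SD, either direction, in both duplicate plates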
TRPC4 spec = mouse TRPC4 off-target activity of TRPC6 inhibitors. HEK293 TRPC4/mu-opioid, membrane potential fluorescence. shares compounds with TRPC6 inhibitor. 920 tested, 61% active. AID 2777. activity change, negative = inhibition, % at 10 µM;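 active = rise or fall in signal beyond 3 SD of buffer-only wells in both replicate plates, either sign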;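 note: integrated kinetic ratio of fluorescence range over baseline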
HEK293 MPD ctr 2-1 = parental HEK293 nonspecific activity of TRPC6 inhibitors, second screen; shares compounds with TRPC6 inhibitor; parental HEK293 membrane potential dye fluorescence; maximal acetylcholine challenge after compound addition; signal change vs control, % at 10 µM; 920 tested, 31% active;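 active = membrane potential signal moving either way by over 3 SD of the maximum-effect control, in both duplicate plates, meaning non-specific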
HEK293 MPD ctr-1 = counter-screen for TRPC6 inhibitors: effect in parental HEK293 cells | shares compounds with TRPC6 inhibitor | membrane potential signal change, % at 10 µM | AID 2780 | 920 tested, 60% active | parental HEK293 membrane potential dye fluorescence;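 active = membrane potential signal shifting up or down by more than 3 SD of buffer-only wells, on both duplicate plates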
HEK293 MPD ctr-2 = parental HEK293 nonspecific activity of TRPC6 modulators; 2,400 tested, 51% active; membrane potential dye fluorescence; shares compounds with TRPC6 inhibitor; membrane potential signal change, % at 10 µM;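 active = membrane potential signal moves up or down beyond 5 SD from buffer-only wells, on both duplicate plates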
HEK293 MPD ctr 2-2 = second check of TRPC6 modulator effects in parental HEK293 cells; shares compounds with TRPC6 inhibitor; membrane potential dye fluorescence; after compound, maximal acetylcholine stimulation; inhibition, % at 10 µM; 2,400 tested, 14% active; AID 488926;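 active = membrane potential signal drops by more than 5 SD from the mean control signal, in both duplicate plates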;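 note: plate controls were acetylcholine ECmax control wells for no effect and buffer only wells for full effect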
TRPC4 ctr mod = mouse TRPC4 off-target activity of TRPC6 modulators; shares compounds with TRPC6 inhibitor; 2,400 tested, 69% active; percent change from control (negative = decrease, positive = increase), % at 10 µM; HEK293 TRPC4/mu-opioid, membrane potential fluorescence;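 active = membrane potential signal moved up or down beyond 5 SD of buffer control wells, in both duplicate plates, actives on both sides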;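 note: plate controls were assay buffer wells for no effect and DAMGO maximal-effect wells for full effect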
TRPC4/MOR inh 2 = second selectivity test of TRPC6 modulators against mouse TRPC4. shares compounds with TRPC6 inhibitor. HEK293 TRPC4/mu-opioid, membrane potential dye fluorescence; stimulated with maximal-effect DAMGO. inhibition, % at 10 µM. 2,400 tested, 55% active;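 active = drop in membrane potential signal beyond 5 SD of the control wells in both duplicate plates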;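 note: TRPC4 counter screen for TRPC6 hits run under conditions tuned for TRPC6 not TRPC4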
TRPC6 inh conf = mouse TRPC6 inhibitor confirmation; shares compounds with TRPC6 inhibitor; HEK293-TRPC6, membrane potential dye, ACh-evoked depolarization; inhibition, % at 10 µM; 3,300 tested, 43% active;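 active = fluorescence ratio falls more than 5 SD below the full-stimulation control mean, in both duplicate runs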;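 note: integrated fluorescence ratio of peak minus minimum over baseline after agonist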
TRPC6 act confirm = mouse TRPC6 activator confirmation; shares compounds with TRPC6 inhibitor; HEK293-TRPC6 membrane potential dye fluorescence, FDSS; activation, % at 10 µM; 2,800 tested, 11% active; AID 488961;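 active = ratio signal rise beyond 5 SD above unstimulated control wells' mean, seen in both duplicate runs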;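 note: plate controls were buffer EC0 wells for no effect and acetylcholine ECmax response for full effect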
An asterisk follows results filed as active; i = inactive; x = no result given; + = active, no number.

SMILES | TRPC4 act | TRPC4 potent | TRPC6 inhibitor | TRPC6 activator | TRPC4 block | HEK293 MPD ctr-2 | HEK293 MPD ctr 2-2 | TRPC4 ctr mod | TRPC4/MOR inh 2 | TRPC6 inh conf | TRPC6 act confirm | others
CCOc1ccc2nc(C)cc(Nc3cccc([N+](=O)[O-])c3)c2c1 | i | i | i | i | i | x | x | x | x | x | x
Cc1nc(Nc2cccc(O)c2)c2c3c(sc2n1)CCC3 | i | i | i | i | i | x | x | x | x | x | x
COC1=C(Nc2ccccc2OC)C(=O)c2ccccc2C1=O | i | i | -5.8* | i | i | -91%* | i | -24%* | 38%* | i | i
Clc1ccc(-c2cn(-c3ccccc3)c3[n+]2CCS3)cc1 | i | i | -7.4* | i | i | -96%* | 58%* | -16%* | i | 48%* | i
CC1CCC(NC(=O)c2cc3c(s2)CCCC3)CC1 (stereo not given) | i | i | i | i | i | x | x | x | x | x | x
Nc1ccc(C(=O)OCc2nc3ccccc3s2)cc1 | i | i | -7.8* | i | i | x | x | x | x | i | i | TRPC4 spec 2=i;TRPC4 spec=i;HEK293 MPD ctr 2-1=i;HEK293 MPD ctr-1=i
Cc1ccc2c(ccn3cc4c(c(=O)n(C)c(=O)n4C)c23)c1 | i | i | -7.2* | i | i | x | x | x | x | i | i | TRPC4 spec 2=i;TRPC4 spec=-25%*;HEK293 MPD ctr 2-1=i;HEK293 MPD ctr-1=-325%*
c1ccc(-c2ccc(-c3cnc4n3CCCCC4)cc2)cc1 | i | i | i | i | i | x | x | x | x | x | x
Cc1cccc(OCC(=O)Nc2ccc(S(=O)(=O)N3CCN(C)CC3)cc2)c1 | i | i | i | i | i | x | x | x | x | x | x
Cc1ccc(C)c(N(C(=O)c2csnn2)C(C(=O)NC2CCCC2)c2cccnc2)c1 (stereo not given) | i | i | i | i | i | x | x | x | x | x | x
CC1CCN(CCCNC(=O)c2cn(C)c3ccc(S(=O)(=O)N4CCCC4)cc3c2=O)CC1 | i | i | i | i | i | x | x | x | x | x | x
Cc1ccc(NC(=O)[C@@H](CC(C)C)NC(=O)[C@@H]2Cc3ccccc3CN2)cc1 | i | i | -5.1* | i | i | i | i | i | 46%* | 66%* | i
CCOC(=O)c1c(NC(=O)c2cccc(N3C(=O)CCC3=O)c2)sc2c1CCN(CC)C2 | i | i | -6.3* | i | i | i | i | i | 28%* | i | i
O=C1CC(c2ccc(Cl)c(Cl)c2)CC(O)=C1C=NCCN1CCNCC1 (stereo not given) | i | i | -5.9* | i | i | i | i | 9.5%* | i | i | x
CN(C)CCCn1c2c(c(SCC(=O)Nc3cccc4ccccc34)nc1=O)CCCC2 | i | i | -5.3* | i | i | i | i | i | 46%* | i | i
Cc1cccc(-n2nc(C(=O)c3ccco3)cc(-c3nc4ccccc4[nH]3)c2=N)c1 | i | i | -5.4* | i | i | i | i | 20%* | 45%* | i | i
CN1CCN(C(=O)c2cc(Cl)ccc2NC(=O)c2ccc(Cl)cc2Cl)CC1 | i | i | i | i | i | x | x | x | x | x | x
CC1(C)c2[nH]c3ccccc3c2C[C@@H]2C(=O)N(Cc3ccccc3)C(=O)N21 | i | i | i | i | i | x | x | x | x | x | x
Cc1cc(N2CCOCC2)nc(N2CCOCC2)n1 | i | i | i | i | i | x | x | x | x | x | x
O=C(Nc1ccccc1Cl)OC1CCCCC1 | i | i | i | i | i | x | x | x | x | x | x
Cc1c(NC(=O)c2ncn[nH]2)cccc1-c1nc2ccccc2s1 | i | i | i | i | i | x | x | x | x | x | x
Cc1cc(OCC(=O)Nc2ccc(N3CCN(C)CC3)cc2)ccc1Cl | i | i | -5.1* | i | -6* | i | i | 30%* | 52%* | i | i
CCOCCCNC(=O)CN1N=C(c2ccc(C)cc2)CCC1=O | i | i | i | i | i | x | x | x | x | x | x
Cc1ncc(CSc2nc3ccccc3[nH]2)c(N)n1 | i | i | i | i | i | x | x | x | x | x | x
CCN(CC(=O)Nc1ccc(NC(C)=O)cc1)C(=O)CCCN1C(=O)c2ccccc2C1=O | i | i | i | i | i | x | x | x | x | x | x
Cc1ccc2c(nc3s/c(=C\c4ccc(-c5ccccc5C(=O)O)o4)c(=O)n32)c1C | 189* | i | i | 78* | -8* | + | i | 408%* | i | i | 592%*
COc1cc(Nc2c3c(nc4ccccc24)CCC3)cc(OC)c1OC | i | i | i | i | i | x | x | x | x | x | x
Cc1ccc2c(c1)C1CN(C)CCC1N2C(=O)COc1ccc(N(C)S(=O)(=O)c2cccs2)cc1 (stereo not given) | i | i | -6* | i | i | i | i | -22%* | 76%* | 53%* | i
CC1(C)CC(N=c2cc(-c3ccccc3)oc3ccc(Cl)cc23)CC(C)(C)N1 | i | i | -9.6* | i | i | x | x | x | x | 69%* | i | TRPC4 spec 2=42%*;TRPC4 spec=-26%*;HEK293 MPD ctr 2-1=-39%*;HEK293 MPD ctr-1=-328%*

Compound activity as filed in PubChem BioAssay.
